From ChEMBL document CHEMBL1149663, “Design, synthesis and biological evaluation of 1,4-benzodiazepine-2,5-dione-based HDAC inhibitors” (Bioorg Med Chem Lett, 2007)
Active and inactive are the calls of the source. No cut-off for these calls is given here.

Tests used:
NCI-H661 = test: (§1) Antiproliferative activity against H661 cells after 48 hrs by XTT assay; format: functional, cell-based; conditions: Homo sapiens
How it was run: (§2)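 Non-small cell lung cancer H661 cells were treated for 48 h, and proliferation was read by XTT assay as % of untreated control. Each analogue was run in three to four independent experiments, each in triplicate. IC50 was taken from the proliferation curves as the concentration giving 50% inhibition of proliferation.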

[1] = as §1; format: functional, cell-based; conditions: Homo sapiens, NCI-H661, 48 h; how it was run: as §2
[2] = Antiproliferative activity against H661 cells at 5 uM after 48 hrs by XTT assay; format: functional, Homo sapiens, NCI-H661; how it was run: as §2

## CN1C(=O)[C@H](Cc2ccccc2)N(CCCCCC(=O)NO)C(=O)c2ccccc21
NCI-H661
  Activity: inactive

## CC(/C=C/C(=O)NO)=C\[C@@H](C)C(=O)c1ccc(N(C)C)cc1 [TRICHOSTATIN]
[1]
  IC50: 0.085 µM

## O=C(CCCCCN1C(=O)c2ccccc2N(Cc2ccccc2)C(=O)[C@@H]1Cc1ccccc1)NO
[1]
  IC50: 6 µM
[2]
  Activity: 40%

## Cc1cc(C)cc(CN2C(=O)[C@H](Cc3ccccc3)N(CCCCCC(=O)NO)C(=O)c3ccccc32)c1
[1]
  IC50: 8 µM
[2]
  Activity: 80%

## Cc1cc(C)cc(CN2C(=O)[C@H](Cc3ccccc3)N(C/C=C/CCC(=O)NO)C(=O)c3ccccc32)c1
[1]
  IC50: 17 µM

## O=C(CCCCCN1C(=O)c2ccccc2N(Cc2cccc3ccccc23)C(=O)[C@@H]1Cc1ccccc1)NO
[1]
  IC50: 16 µM

## O=C(CC/C=C/CN1C(=O)c2ccccc2N(Cc2ccccc2)C(=O)[C@@H]1Cc1ccccc1)NO
[1]
  IC50: 8 µM
[2]
  Activity: 80%
